Results on 6 compounds are retold here after ChEMBL document CHEMBL3351543, “Novel Type of Prodrug Activation through a Long-Range O,N-Acyl Transfer: A Case of Water-Soluble CREB Inhibitor” (ACS Med Chem Lett, 2014).

The test system of one data set is A549. The data set is described as follows: Growth inhibition of human A549 cells after 72 hrs by MTT assay. It is filed as functional, cell-based. As to conditions: A549, 72 h. The gist of the method:
(§1)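 Cancer cells exposed to compounds for 72 h; growth measured by MTT assay. GI50 is the concentration giving 50% growth inhibition, highest concentration tested 100 μM. Mean ± SD of at least two independent experiments.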

The subject of a further data set is HEK-293T. The data set can be described thus: Inhibition of CREB in HEK293T cells assessed as reduction in forskolin-induced NR4A2 mRNA expression at 2.5 uM pre-incubated for 1 hrs before forskolin stimulation for 45 mins by RT-PCR method. The format is cell-based. Conditions: Homo sapiens. The essentials: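 HEK 293T cells pretreated with compounds for 1 h, then forskolin added for a further 45 min. Endogenous NR4A2 mRNA quantified by qRT-PCR as relative level; significance by Student's t test.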

A short description of data set [1]: Half life in PBS buffer at pH 7.4 by RP-HPLC method. The format is ADME. The essentials: (§2)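 Compound incubated in PBS at room temperature at pH 7.40, 6.98, 6.48 or 6.01. Aliquots taken at set times were analysed by RP-HPLC, and percent parent remaining was quantified per chromatogram. Data fitted to first-order kinetics to derive t1/2; mean ± SD of two independent experiments.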

The nature of data set [2]: Inhibition of CREB (unknown origin) assessed as reduction in KIX-KID interaction after 20 to 24 hrs by renilla luciferase complementation assay. Also on record: species or system Homo sapiens. The gist of the method:
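In vitro Renilla luciferase complementation assay of KIX–KID interaction, run at 4 °C. Highest concentration tested 50 μM. IC50 given as mean ± SD of at least two independent experiments.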

Data set [3] in a line: Half life in PBS buffer at pH 6.48 by RP-HPLC method. The format is ADME. The gist of the method: as §2
For another data set, the system named is MDA-MB-468. The data set is described as follows: Growth inhibition of human MDA-MB-468 cells after 72 hrs by MTT assay. The format is functional. Conditions: MDA-MB-468, 72 h. The gist of the method: as §1
The next data set concerns MDA-MB-231. The data set is described as follows: Growth inhibition of human MDA-MB-231 cells after 72 hrs by MTT assay. The format is functional. As to conditions: MDA-MB-231, 72 h. The gist of the method:
as §1
A general note: Tetrazolium dyes change colour on reduction, which living cells bring about.

Data set [4] is described as follows: Half life in PBS buffer at pH 6.98 by RP-HPLC method. It is filed as ADME. The essentials:
as §2

A short description of data set [5]: Aqueous solubility in water. It is filed as physicochemical.
Data set [6] is described as follows: Half life in PBS buffer at pH 6.01 by RP-HPLC method. The format is ADME. The gist of the method:
as §2

The nature of data set [7]: Half life in Dulbecco's Modified eagle medium at pH 7.7 containing 10% fetal bovine serum. It is filed as ADME. Conditions: cattle, Dulbecco's Modified Eagle medium with 10% fetal bovine serum. The gist of the method: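 Compound incubated at 37 °C in DMEM with 10% FBS. At set times an aliquot was mixed with 9 volumes of acetonitrile to precipitate protein, and the supernatant was analysed by RP-HPLC with UV detection at 254 nm against an internal standard.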

Data set [8] in a line: Half life in PBS buffer at pH 7.4 at 4 degC by RP-HPLC method. The format is ADME.
A short description of data set [9]: Inhibition of CREB (unknown origin) expressed in HEK293T cells assessed as reduction in CREB-mediated gene tanscription after 5 hrs by luciferase reporter gene assay. Conditions: Homo sapiens, HEK-293T. The format is cell-based. The gist of the method:
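CREB-Renilla luciferase reporter assay in living HEK 293T cells measuring CREB-mediated gene transcription. Highest concentration tested 50 μM. IC50 given as mean ± SD of at least two independent experiments.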
Background: In a reporter assay the amount or activity of a reporter protein is the signal.

A further data set relates to MCF7. The data set can be described thus: Growth inhibition of human MCF7 cells after 72 hrs by MTT assay. The format is functional. As to conditions: MCF7, 72 h. The gist of the method:
as §1

A short description of data set [10]: Drug level in PBS buffer treated with 2-(3-(3-Aminopropoxy)-2-naphthamido)-5-chlorophenyl 3-(3-Aminopropoxy)-2-naphthoate dihydrochloride at room temperature assessed as compound formation. It is filed as physicochemical. The gist of the method:
as §2

A short description of data set [11]: Retention time of the compound by HPLC method. The format is physicochemical.

The IC50 is the concentration at which inhibition is half-maximal. For orientation: half-life means how long it takes for the measured level to halve. As a reminder, the GI50 is the concentration that inhibits growth by half. Low readings indicate more potent growth inhibition, high ones less potent growth inhibition. In general, solubility refers to the concentration that dissolves in the medium under given conditions.

Regarding `Cl.NCCCOc1cc2ccccc2cc1C(=O)Nc1ccc(Cl)cc1OC(=O)c1cc2ccccc2cc1OCCCN`, the IC50 in the data set on A549 was found to be 590 nM; in data set [2], 4400 nM; in data set [9] it was 2270 nM. Besides, the fold change (FC) in the data set with HEK-293T stood at 10. Also, the half-life is 0.455 h in data set [1]; 1.91 h in data set [3]; 0.628 h in [4]; 7.46 h in [6]; < 0.0833 h in [7]; 24 h in data set [8]. Besides, the GI50 was determined as 330 nM in the data set on MDA-MB-468 and 1300 nM in the data set with MDA-MB-231. Further, in [5], the solubility is > 100000 µg/mL.

As for `COc1cc2ccccc2cc1C(=O)Nc1ccc(Cl)cc1OC(=O)c1cc2ccccc2cc1OC`, the IC50 with A549 stood at 8780 nM; in [2], 170 nM; in data set [9], 1950 nM. Besides, the GI50 with MDA-MB-468 turned out to be 8110 nM; in the data set on MDA-MB-231, 23500 nM. For the same compound, in [5], the solubility is < 100 µg/mL. The compound also had a half-life in data set [7] of 20 h.

Take `COc1cc2ccccc2cc1C(=O)Nc1ccc(Cl)cc1O`: the half-inhibitory concentration (IC50) is > 100000 nM in the data set on A549, > 50000 nM in [2] and > 50000 nM in [9]. Besides, the concentration for 50% growth inhibition (GI50) with MDA-MB-468, in the data set with MDA-MB-231 and in the data set with MCF7 was > 100000 nM throughout.

Turning to `O=C(Nc1ccc(Cl)cc1)c1cc2ccccc2cc1O`, the results for the IC50 (with A549; in [2]; in data set [9]) were 2900 nM, 2900 nM and 2290 nM, respectively. The concentration for 50% growth inhibition (GI50) came out at 1460 nM in the data set with MDA-MB-468, 2350 nM in the data set with MDA-MB-231 and 2810 nM in the data set with MCF7.

In the case of `NCCCOc1cc2ccccc2cc1C(=O)Nc1ccc(Cl)cc1O`, the figures for the IC50 (in the data set with A549; in data set [2]; in [9]) were 2730 nM, > 50000 nM and 26200 nM, respectively. Also, the results for the GI50 in the data set on MDA-MB-468, in the data set with MDA-MB-231 and in the data set on MCF7 were 1200 nM, 2190 nM and 1850 nM, respectively.

For the compound `Cl.NCCCOc1cc2ccccc2cc1C(=O)NCCCOc1cc2ccccc2cc1C(=O)Nc1ccc(Cl)cc1O`, the 50% inhibitory concentration (IC50) in the data set with A549 stood at 290 nM; in data set [2], 19700 nM; in data set [9] it was 2220 nM. For the same compound, in the data set with HEK-293T, the fold change (FC) worked out at 10. Besides, the Drug metabolism result in [10] is reported as “metabolite_detected”. In data set [11], this compound had a Retention_time of 12.2 min. In addition, the GI50 in the data set with MDA-MB-468 is 220 nM; in the data set on MDA-MB-231, 370 nM; in the data set with MCF7, 140 nM. Also, the solubility in [5] came out at 120 µg/mL.
